This passage reports IC50 and Ratio IC50 results from ChEMBL document CHEMBL1149742, “Displacement activity of bisbenzylisoquinoline alkaloids at striatal 3H-SCH 23390 and 3H-raclopride binding sites” (J Nat Prod, 1992).

One assay addresses D(1A) dopamine receptor (Rattus norvegicus, UniProt P18901). The experiment in a line: Displacement of [3H]SCH23390 from dopamine D1 receptor in Wistar rat striatal membrane by liquid scintillation counting. The assay is classed as cell membranes, Striatum. Put shortly: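 Striata from male Wistar rats (200–250 g) homogenized in 50 mM Tris-HCl pH 7.4, centrifuged twice at 20,000 g, resuspended in Tris-Mg buffer (5 mM MgSO4, 0.5 mM EDTA, 0.02% ascorbic acid). 100 µg protein incubated 1 h at 25° with 0.25 nM [3H]SCH 23390 (final), compounds at 6 or 11 concentrations 10^-9–10^-4 M. Nonspecific binding with 30 µM SK&F 38393. GF/B filtration. IC50 with 95% confidence limits by Litchfield–Wilcoxon, 4–8 determinations per concentration.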
Background: Displacement assays read how much labelled ligand stays bound in the presence of the test substance.

Another assay deals with D(2) dopamine receptor (Rattus norvegicus, UniProt P61169). The experiment in a line: Displacement of [3H]raclopride from dopamine D2 receptor in Wistar rat striatal membrane by liquid scintillation counting. The assay is classed as cell membranes, Striatum. Put shortly:
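Male Wistar rat (200–250 g) striatal membranes, centrifuged four times at 20,000 g, resuspended in Tris-ions buffer (120 mM NaCl, 5 mM KCl, 1 mM CaCl2, 1 mM MgCl2, 0.1% ascorbic acid, pH 7.4). 200 µg protein incubated 1 h at 25° with 0.5 nM [3H]raclopride (final), compounds at 6 or 11 concentrations 10^-9–10^-4 M. Nonspecific binding with 50 µM apomorphine. GF/B filtration. IC50 by Litchfield–Wilcoxon, 4–8 determinations per concentration.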

A further assay is filed under the species Rattus norvegicus. The experiment in a line: Selectivity ratio of IC50 for dopamine D1 receptor in Wistar rat striatal membrane to IC50 for dopamine D2 receptor in Wistar rat striatal membrane. The format is cell membranes.

Sequence of D(1A) dopamine receptor (P18901 whole entry): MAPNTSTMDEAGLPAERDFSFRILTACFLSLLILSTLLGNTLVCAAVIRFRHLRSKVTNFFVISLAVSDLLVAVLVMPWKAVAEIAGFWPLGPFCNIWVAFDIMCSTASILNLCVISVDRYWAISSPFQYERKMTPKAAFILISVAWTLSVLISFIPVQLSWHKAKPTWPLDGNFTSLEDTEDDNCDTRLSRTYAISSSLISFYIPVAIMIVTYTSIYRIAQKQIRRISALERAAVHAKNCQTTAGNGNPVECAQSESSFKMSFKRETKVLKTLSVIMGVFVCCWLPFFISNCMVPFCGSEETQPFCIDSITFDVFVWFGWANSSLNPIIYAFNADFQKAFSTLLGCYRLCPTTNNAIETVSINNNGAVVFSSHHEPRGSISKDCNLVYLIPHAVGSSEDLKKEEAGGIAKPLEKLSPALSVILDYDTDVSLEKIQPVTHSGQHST
Sequence of D(2) dopamine receptor (P61169 whole entry): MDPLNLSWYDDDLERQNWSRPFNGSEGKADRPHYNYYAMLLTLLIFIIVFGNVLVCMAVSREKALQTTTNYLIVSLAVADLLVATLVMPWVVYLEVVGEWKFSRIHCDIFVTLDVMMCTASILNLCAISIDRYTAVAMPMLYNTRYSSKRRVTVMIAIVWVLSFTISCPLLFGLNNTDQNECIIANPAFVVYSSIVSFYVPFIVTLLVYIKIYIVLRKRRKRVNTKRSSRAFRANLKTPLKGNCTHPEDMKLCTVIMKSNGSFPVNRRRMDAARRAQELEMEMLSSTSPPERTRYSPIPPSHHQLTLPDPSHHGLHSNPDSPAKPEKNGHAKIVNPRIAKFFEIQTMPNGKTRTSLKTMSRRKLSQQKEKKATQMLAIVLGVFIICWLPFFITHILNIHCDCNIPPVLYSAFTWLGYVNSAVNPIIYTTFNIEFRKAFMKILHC

For the compound `COc1ccc2cc1Oc1ccc(cc1)C[C@@H]1c3c(cc(OC)c(O)c3Oc3cc4c(cc3OC)CCN(C)[C@H]4C2)CCN1C` (racemic), the IC50 at D(1A) dopamine receptor amounted to 15.4 µM; at D(2) dopamine receptor, 66.4 µM. Further, the Ratio IC50 in the assay filed under Rattus norvegicus was determined as 0.2.

`COc1ccc(C=O)cc1Oc1ccc(C[C@H]2c3c(cc(OC)c(OC)c3Oc3cc4c(cc3OC)CCN(C)C4=O)CCN2C)cc1`: the IC50 at D(1A) dopamine receptor and on D(2) dopamine receptor was more than 30 µM throughout.

Regarding `COc1cc2c(cc1OC)[C@@H](Cc1ccc(OC)c(Oc3ccc(C[C@H]4NCCc5cc(OC)c(OC)cc54)cc3)c1)N(C)CC2`, the IC50 at D(1A) dopamine receptor and at D(2) dopamine receptor was more than 100 µM in each case.

On to `COc1cc2c(cc1Oc1c(O)c(OC)cc3c1[C@H](Cc1ccc(OC)c(-c4cc(C=O)ccc4O)c1)N(C)CC3)C(=O)N(C)CC2`, for which the results for the IC50 on D(1A) dopamine receptor and at D(2) dopamine receptor were more than 30 µM and 10 µM, respectively. For the same compound, in the assay listed under Rattus norvegicus, the Ratio IC50 was more than 3.

Consider `COc1cc2c(cc1OC)[C@@H](Cc1ccc(Oc3cc(C[C@@H]4c5cc(OC)c(OC)cc5CCN4C)ccc3OC)cc1)N(C)CC2`, for which the IC50 on D(1A) dopamine receptor and on D(2) dopamine receptor was more than 100 µM in each case.

As for `COc1cc2c(cc1OC)[C@@H](Cc1ccc(Oc3cc(C[C@H]4c5cc(OC)c(OC)cc5CCN4C)ccc3OC)cc1)N(C)CC2`, the IC50 worked out at 5.64 µM at D(1A) dopamine receptor and 1.45 µM at D(2) dopamine receptor. Further, the Ratio IC50 in the assay filed under Rattus norvegicus was found to be 3.9.

`COc1ccc(C[C@H]2c3c(cc(OC)c4c3Oc3cc5c(cc3O4)CCN(C)C5=O)CCN2C)cc1-c1cc(C=O)ccc1O`: the values for the 50% inhibitory concentration (IC50) at D(1A) dopamine receptor and at D(2) dopamine receptor were more than 100 µM and 81.6 µM, respectively. The Ratio IC50 in the assay listed under Rattus norvegicus was more than 1.2.

As to `COc1cc2c(cc1O)[C@@H](Cc1ccc(O)c(Oc3ccc(C[C@H]4c5cc(O)c(OC)cc5CCN4C)cc3)c1)N(C)CC2`, the results for the half-maximal inhibitory concentration (IC50) at D(1A) dopamine receptor and at D(2) dopamine receptor were 1.04 µM and 0.3 µM, respectively. Also, the Ratio IC50 in the assay filed under Rattus norvegicus was found to be 3.5.

Take `COc1ccc2cc1Oc1ccc(cc1)C[C@H]1c3c(cc(OC)c(OC)c3Oc3cc4c(cc3OC)CCN(C)[C@@H]4C2)CCN1C`: the IC50 at D(1A) dopamine receptor is 39.1 µM; at D(2) dopamine receptor, 28.4 µM. Also, the Ratio IC50 in the assay filed under Rattus norvegicus was 1.4.

With `COc1cc2c3cc1Oc1c(O)c(OC)cc4c1[C@H](Cc1ccc(OC)c(c1)-c1cc(ccc1O)C(=O)[C@H]3N(C)CC2)N(C)CC4`, the IC50 at D(1A) dopamine receptor was determined as 11.1 µM; on D(2) dopamine receptor, 2.76 µM. The Ratio IC50 in the assay listed under Rattus norvegicus turned out to be 4.

With `COc1cc2c3cc1Oc1c(O)c(OC)cc4c1[C@@H](C(=O)c1ccc(O)c(c1)-c1cc(ccc1OC)C[C@H]3N(C)CC2)N(C)CC4`, the IC50 came out at 90.2 µM on D(1A) dopamine receptor and 16.2 µM on D(2) dopamine receptor. Moreover, the Ratio IC50 in the assay listed under Rattus norvegicus was determined as 5.6.

Consider `COc1ccc2cc1Oc1ccc(cc1)C[C@H]1c3cc(c(OC)cc3CCN1C)Oc1c(OC)c(OC)cc3c1[C@@H](C2)N(C)CC3`, for which the IC50 on D(1A) dopamine receptor is 33.3 µM; on D(2) dopamine receptor it was 0.67 µM. Besides, the Ratio IC50 in the assay filed under Rattus norvegicus was found to be 49.6.

In the case of `COc1cc2c3cc1Oc1c(O)c(OC)cc4c1[C@H](Cc1ccc(OC)c(c1)-c1cc(ccc1O)C[C@H]3N(C)CC2)N(C)CC4`, the results for the IC50 on D(1A) dopamine receptor and at D(2) dopamine receptor were more than 100 µM and 3.18 µM, respectively. Besides, the Ratio IC50 in the assay filed under Rattus norvegicus was 31.4.

As to `COc1cc2c(cc1O)[C@@H](Cc1ccc(OC)c(Oc3ccc(C[C@H]4c5cc(O)c(OC)cc5CCN4C)cc3)c1)N(C)CC2`, the figures for the IC50 at D(1A) dopamine receptor and at D(2) dopamine receptor were 5.6 µM and 0.027 µM, respectively. Also, in the assay listed under Rattus norvegicus, the Ratio IC50 worked out at 207.

As usually defined, the IC50 is the point on the concentration scale where inhibition reaches its midpoint. Lower therefore signals higher potency.
